The values below come from paper PMC2213384 (The Journal of Experimental Medicine, 1998).

In data set [1] the test system is Qa-1^b. Type of data set: binding, mouse. The following applies: for Binding of poly-Gly peptides to Qa-1^b (in words): Table 2 in words, 20 μM; for Blocking of / binding to Qa-1^b at 20 μM (in words): 20 μM competitor.
Data set [2] concerns the target QdmC5 peptide (…) (mouse). As to the kind of experiment: SPR.
Data set [3] has as its target QdmC5 peptide (…) (mouse). As to the kind of experiment: SPR. The source holds these as a separate data set. For orientation: SPR reads the build-up and loss of mass on a sensor chip optically.
The target in data set [4] is QdmC5 peptide (…) (mouse). The data set can be described thus: SPR. This is another data set of the same source.
The target in data set [5] is QdmC5 peptide (…) (mouse). As to the kind of experiment: SPR. This is another data set of the same source.
In the next data set the test system is sM3. As to the kind of experiment: SPR direct binding of sM3 to immobilized QdmC5. The following applies: Fig. 1 B; 0.5 μM sM3, 20 μl at 1 μl/min.
The subject of the next data set is sCD1. As to the kind of experiment: SPR direct binding of sCD1 to immobilized QdmC5. The following applies: data not shown.
Data set [6] can be described thus: Solubility of peptides in running buffer / aqueous solvents. Type of data set: physicochemical. In a few lines:
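Solubility was judged for peptides used as competitors in SPR on a Biacore 2000 at 25°C. The running buffer was Hepes-buffered saline, or 2% DMSO in HBS for the hydrophobic leader peptides. Competitors were at 20 μM (poly-Gly series titrated up to 20 μM), co-injected with 0.5 μM soluble Qa-1b at 1 μl/min for 20 min over immobilized QdmC5.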

The test system of data set [7] is Qa-1^b. The following applies: previous finding; ref [6]; cited from earlier work.
For data set [8], the target named is soluble Qa-1^b/β2-microglobulin dimer (mouse (C57BL/6) | murine) (UniProt P06339). The data set can be described thus: SPR.
Chain of UniProt P06339 (P06339 21-357, chain 1 of 2): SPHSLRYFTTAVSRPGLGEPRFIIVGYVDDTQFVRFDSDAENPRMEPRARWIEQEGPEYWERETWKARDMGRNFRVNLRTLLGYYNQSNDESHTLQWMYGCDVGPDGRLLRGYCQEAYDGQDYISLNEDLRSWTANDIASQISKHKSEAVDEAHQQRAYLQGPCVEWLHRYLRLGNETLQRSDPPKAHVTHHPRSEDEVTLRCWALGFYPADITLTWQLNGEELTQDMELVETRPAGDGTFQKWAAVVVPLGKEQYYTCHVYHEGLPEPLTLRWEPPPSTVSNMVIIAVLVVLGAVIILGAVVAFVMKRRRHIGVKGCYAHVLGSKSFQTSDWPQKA
Chain of UniProt P06339 (P01887 21-119, chain 2 of 2, further chain): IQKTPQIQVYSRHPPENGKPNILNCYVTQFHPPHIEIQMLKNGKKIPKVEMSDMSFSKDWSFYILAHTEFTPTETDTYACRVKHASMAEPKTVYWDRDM

Like-named read-outs stand apart in the source and are kept apart here. Marks after values point to notes of the source that are not given here.

As for GMGGGGLGL, the “Binding of poly-Gly peptides to Qa-1^b (in words)” value with Qa-1^b [1] is “very little binding”.

Turning to “soluble Qa-1^b/β2-microglobulin dimer (from UniProt P06339 21-357; P01887 21-119) (complex)”, the RU, binding in the absence of peptide in [2] turned out to be 230 RU; in [3], 263 RU; in data set [4], 345 RU; in data set [5] it was 276 RU.

In the case of AMAPCTLLL [QdmC5], the “Binding of soluble protein to immobilized peptide (in words)” value in the data set with sM3 and in the data set on sCD1 was “failed to bind” throughout.

As to VMSPTVLLL, in data set [6] (2% DMSO in HBS (SPR running buffer)), the “Solubility in 2% DMSO in HBS” value is “remained soluble”. For the same molecule, the “Solubility in aqueous solvents” value in [6] (aqueous solvents) is listed as “not soluble in aqueous solvents”.

As for GMGGGGLLL, the “Blocked binding of sQa-1^b to immobilized QdmC5 peptide” value in the data set with Qa-1^b [1] (highest concentration tested (20 μM)) is reported as more than 50%. Further, in the data set on Qa-1^b [1] (titration, 200 nM), the “Blocking activity at 200 nM (in words)” value is “none”. The “Blocking activity at 2 μM (in words)” value with Qa-1^b [1] (titration, 2 μM) is “relatively little blocking activity”.

For the molecule MGAMAPRTL, the “Blocking of / binding to Qa-1^b at 20 μM (in words)” value in the data set on Qa-1^b [1] (Fig. 1 D, 0.5 μM sQa-1^b) is “failed to bind”.

Consider GMGGGGGLL, for which the “Binding of poly-Gly peptides to Qa-1^b (in words)” value in the data set with Qa-1^b [1] is recorded as “very little binding”.

As for “10-mer: Qdm extended by adding a leucine at position 10 (AMAPRTLLLL)”, the “Binding at 200 nM (in words)” value with Qa-1^b [1] (Fig. 1 D, 0.5 μM sQa-1^b, competitor 200 nM) is given as “almost no binding”. For the same molecule, the “Binding relative to the Qdm nonamer at 20 and 2 μM (in words)” value in the data set on Qa-1^b [1] (Fig. 1 D, 0.5 μM sQa-1^b, competitor 20 and 2 μM) is given as “decreased binding relative to the nonamer”.

Regarding AMAPRTLLL [Qdm, reference compound], the “Blocking of Qa-1^b binding / binding ability over the titration (in words)” value in the data set with Qa-1^b [1] (Fig. 1 D, 0.5 μM sQa-1^b, competitor 200 nM to 20 μM, 1 μl/min for 20 min) is listed as “completely blocked binding”. Further, the “Binding to Qa-1^b in 2% DMSO (in words)” value in the data set on Qa-1^b [1] (Fig. 3 B, running buffer 2% DMSO in HBS) is listed as “bind Qa-1^b”. For the same molecule, in the data set on Qa-1^b [7], the “Affinity of binding to Qa-1^b (in words)” value was “very high affinity”.

As to MAPRTLLLL, in the data set with Qa-1^b [1] (Fig. 1 D, 0.5 μM sQa-1^b), the “Blocking of / binding to Qa-1^b at 20 μM (in words)” value is given as “failed to bind”.

Turning to AMAPRTLLL [Qdm peptide (…)], in data set [8], the RU of sQa-1^b left on immobilised QdmC5 with 20 μM Qdm was determined as 25 RU.
